Some results are limits rather than exact numbers.

A short description of series [1]: Cytotoxicity in mock-infected human MT4 cells assessed as reduction in cell viability by MTT assay. It counts as cell-based. The essentials: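 Mock-infected MT-4 cells were run in parallel with the infected series: 6×10^5 cells/mL, serial fivefold compound dilutions, triplicate wells. MTT viability was read 5 days later at 540/690 nm from the median OD of three wells. CC₅₀ is the concentration cutting OD540 of mock-infected controls by 50%.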
On the technique in general: Formazan colour is commonly taken as a measure of viable cells.

In series [2] the test system is Human immunodeficiency virus 2. Briefly: Antiviral activity against HIV2 ROD infected in human MT4 cells assessed as inhibition of virus-induced cytopathogenicity by measuring virus-induced syncytium formation by MTT assay. It counts as functional, organism-based. The note with it: Human immunodeficiency virus 2, ISOLATE ROD. The method in brief:
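MT-4 cells, exponentially growing, spun 5 min at 220 g and resuspended at 6×10^5 cells/mL. Infected with virus stock at 100-300 CCID₅₀ (HIV-1 IIIB or HIV-2 ROD). Serial fivefold compound dilutions were tested in triplicate wells. Viability was read by MTT after 5 days at 540 and 690 nm, using the median OD of three wells. EC₅₀ was taken as 50% inhibition of virus-induced syncytium formation.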
In general terms: Cytopathic effects are the visible damage that an infection or toxin causes in cultured cells.

For series [3], the system named is Human immunodeficiency virus 1. In words: Antiviral activity against HIV1 3B infected in human MT4 cells assessed as inhibition of virus-induced cytopathogenicity by measuring virus-induced syncytium formation by MTT assay. It counts as functional, organism-based. To be noted: Human immunodeficiency virus 1, 3B. The method in brief: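 MT-4 cells, exponentially growing, spun 5 min at 220 g and resuspended at 6×10^5 cells/mL. Infected with virus stock at 100-300 CCID₅₀ (HIV-1 IIIB or HIV-2 ROD). Serial fivefold compound dilutions were tested in triplicate wells. Viability was read by MTT after 5 days at 540 and 690 nm, using the median OD of three wells.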

Series [4] is described as follows: Selectivity index, ratio of CC50 for mock-infected human MT4 cells to EC50 for antiviral activity against HIV1 3B infected in human MT4 cells. It counts as toxicity, cell-based. To be noted: mock-infected (CC50) and HIV1 3B infected (EC50). The method in brief: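 SI is CC₅₀/EC₅₀. Both values come from parallel MTT readings on mock-infected and HIV-1 IIIB-infected (100-300 CCID₅₀) MT-4 cells, in triplicate wells with serial fivefold dilutions, read after 5 days.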

Series [5] has as its system Human immunodeficiency virus 1. In words: Antiviral activity against HIV1 RES056 expressing reverse transcriptase K103N/Y181C double mutant infected in human MT4 cells assessed as inhibition of virus-induced cytopathogenicity by measuring virus-induced syncytium formation by MTT assay. Format: functional, organism-based. The note with it: Human immunodeficiency virus 1, RES056, MT4. The method in brief: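 MT-4 cells (exponentially growing, spun 5 min at 220 g, resuspended at 6×10^5 cells/mL) infected with 100-300 CCID₅₀ virus; serial fivefold compound dilutions added at start, triplicate wells, mock-infected set in parallel. Viability read by MTT reduction at 540 and 690 nm after 5 days; median OD of three wells; EC₅₀ = concentration inhibiting virus-induced syncytium formation by 50%.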

Series [6] concerns the target Human immunodeficiency virus type 1 reverse transcriptase (Human immunodeficiency virus 1, UniProt Q72547). In words: Inhibition of recombinant wild type HIV1 reverse transcriptase p66/p51 assessed as reduction in biotin-dUTP incorporation incubated for 40 mins using poly(rA) template and oligo(dT)16 primer by picogreen dye based spectrofluorometry.
The target of series [7] is Human immunodeficiency virus type 1 reverse transcriptase (Human immunodeficiency virus 1) (UniProt Q72547). Briefly: Potency index, ratio of IC50 for nevirapine to IC50 for test compound for inhibition of recombinant wild type HIV1 reverse transcriptase p66/p51 incubated for 40 mins using poly(rA) template and oligo(dT)16 primer by picogreen dye based spectrofluorometry.

Series [8] has as its system Human immunodeficiency virus 1. Briefly: Potency index, ratio of EC50 for nevirapine to EC50 for test compound for antiviral activity against HIV1 3B infected in human MT4 cells by MTT assay. Format: functional.

`COc1cccc(OC)c1Oc1cnc([N+](=O)[O-])c(Nc2ccc(C#N)cc2)c1`: in series [1], the CC50 (usually the concentration giving 50% cytotoxicity) is greater than 319 µM. For the same molecule, the EC50 in series [2] and in series [3] was greater than 319 µM in each case.
Turning to `Cc1cn([C@H]2C[C@H](N=[N+]=[N-])[C@@H](CO)O2)c(=O)[nH]c1=O` [ZIDOVUDINE], the CC50 in series [1] was greater than 7.48 µM. In addition, the selectivity ratio in series [4] is greater than 1290. Besides, the EC50 (as a rule, the midpoint of the concentration-response curve) in series [3] amounted to 0.006 µM.
As for `N#Cc1ccc(Nc2cc(Oc3c(Cl)cc(Cl)cc3Cl)cnc2[N+](=O)[O-])cc1`, the CC50 in series [1] is greater than 287 µM. Also, the values for the EC50 in series [5], in series [2] and in series [3] were greater than 287 µM, greater than 287 µM and 0.31 µM, respectively. For the same molecule, the selectivity ratio in series [4] is greater than 924.
Turning to `Cc1cc(C#N)cc(C)c1Oc1cnc([N+](=O)[O-])c(Nc2ccc(C#N)cc2)c1`, the CC50 in series [1] is greater than 324 µM. Further, the EC50 in series [5] is greater than 324 µM; in series [2], greater than 324 µM; in series [3], 4.12 µM. In series [4], the selectivity ratio is greater than 79.
With `Cc1cc(Br)c(Oc2cnc([N+](=O)[O-])c(Nc3ccc(C#N)cc3)c2)c(Br)c1`, the CC50 in series [1] worked out at 84.3 µM. Further, the EC50 is greater than 84.3 µM in series [5], greater than 84.3 µM in series [2] and 0.05 µM in series [3]. In series [4], the selectivity ratio is 1680. Also, in series [6], the IC50 (in general, the concentration needed to halve the response being measured) stood at 0.28 µM.
Regarding `Cc1cc(C)c(Oc2cnc(N)c(Nc3ccc(C#N)cc3)c2)c(C)c1`, in series [1], the CC50 is 32.1 µM. Besides, the EC50 is greater than 32.1 µM in series [5], greater than 32.1 µM in series [2] and 0.14 µM in series [3]. Moreover, in series [4], the selectivity ratio was 227. In addition, in series [6], the IC50 is 0.09 µM.
`Cc1cc(C)c(Oc2cnc([N+](=O)[O-])c(Nc3ccc(C#N)cc3)c2)c(C)c1`: in series [1], the CC50 was greater than 334 µM. Moreover, the EC50 in series [5] was greater than 334 µM; in series [2], greater than 334 µM; in series [3], 0.29 µM. In series [4], the selectivity ratio is greater than 1160.
In the case of `Cc1cc(Cl)cc(C)c1Oc1cnc([N+](=O)[O-])c(Nc2ccc(C#N)cc2)c1`, the CC50 in series [1] is greater than 317 µM. The EC50 is greater than 317 µM in series [5], greater than 317 µM in series [2] and 1.41 µM in series [3]. Moreover, the selectivity ratio in series [4] was greater than 171.
As for `COc1cccc(OC)c1Oc1cnc(N)c(Nc2ccc(C#N)cc2)c1`, the CC50 in series [1] was greater than 345 µM. In addition, the EC50 is greater than 345 µM in series [5], greater than 345 µM in series [2] and 35.7 µM in series [3]. In addition, the selectivity ratio in series [4] is greater than 10. The IC50 in series [6] is 146 µM.
As to `Cc1cc(Br)cc(C)c1Oc1cnc(N)c(Nc2ccc(C#N)cc2)c1`, the CC50 in series [1] came out at 26.7 µM. For the same molecule, the results for the EC50 in series [5], in series [2] and in series [3] were greater than 26.7 µM, greater than 26.7 µM and 0.84 µM, respectively. Moreover, in series [4], the selectivity ratio came out at 32. Also, the half-maximal inhibitory concentration (IC50) in series [6] is 0.26 µM.
As for `Cc1cc(C#N)cc(C)c1Oc1nc(Nc2ccc(C#N)cc2)nc(N)c1Br` [ETRAVIRINE], the CC50 in series [1] was greater than 4.59 µM.
On to `Cc1cc(Br)cc(C)c1Oc1cnc([N+](=O)[O-])c(Nc2ccc(C#N)cc2)c1`, for which the CC50 in series [1] was greater than 285 µM. In addition, the EC50 in series [5] was greater than 285 µM; in series [2] it was greater than 285 µM; in series [3], 4.41 µM. In addition, the selectivity ratio in series [4] is greater than 64.
Turning to `Cc1cccc(C)c1Oc1cnc([N+](=O)[O-])c(Nc2ccc(C#N)cc2)c1`, the CC50 in series [1] is greater than 347 µM. In addition, the EC50 was greater than 347 µM in series [5], greater than 347 µM in series [2] and 2.03 µM in series [3]. The selectivity ratio in series [4] was greater than 171.
Take `Cc1ccnc2c1NC(=O)c1cccnc1N2C1CC1` [NEVIRAPINE]: the CC50 in series [1] was greater than 15 µM. Further, the EC50 in series [5] was greater than 15 µM.
Consider `N#Cc1ccc(Nc2cc(Oc3c(Br)cc(Br)cc3Br)cnc2[N+](=O)[O-])cc1`, for which the CC50 in series [1] is greater than 220 µM. For the same molecule, the EC50 was greater than 220 µM in series [5], greater than 220 µM in series [2] and 0.79 µM in series [3]. In series [4], the selectivity ratio was greater than 277.
For the molecule `Cc1cc(Br)c(Oc2cnc(N)c(Nc3ccc(C#N)cc3)c2)c(Br)c1`, the CC50 in series [1] was greater than 264 µM. The EC50 in series [5] is greater than 264 µM; in series [2] it was greater than 264 µM; in series [3], 0.07 µM. Further, the selectivity ratio in series [4] is greater than 3800. Also, in series [6], the IC50 amounted to 0.05 µM. In addition, the Ratio IC50 in series [7] was determined as 45.
`Cc1cccc(C)c1Nc1cnc([N+](=O)[O-])c(Nc2ccc(C#N)cc2)c1`: in series [1], the CC50 is 6.27 µM. Also, the EC50 in series [5] is greater than 6.27 µM; in series [2], greater than 6.27 µM; in series [3], 1.06 µM. The selectivity ratio in series [4] amounted to 6.
In the case of `Cc1cccc(C)c1Oc1cnc(N)c(Nc2ccc(C#N)cc2)c1`, the CC50 in series [1] was greater than 378 µM. Also, the EC50 in series [5] is greater than 378 µM; in series [2], greater than 378 µM; in series [3], 0.6 µM. For the same molecule, the selectivity ratio in series [4] was greater than 628. The IC50 in series [6] came to 0.91 µM.
Take `O=C1Nc2ccc(Cl)cc2[C@@](C#CC2CC2)(C(F)(F)F)O1` [EFAVIRENZ]: the CC50 in series [1] was greater than 6.34 µM.
Regarding `N#Cc1ccc(Nc2cc(Oc3c(Cl)cc(Cl)cc3Cl)cnc2N)cc1`, the CC50 in series [1] came to 179 µM. Further, the EC50 is greater than 179 µM in series [5], no less than 57.7 µM in series [2] and 0.26 µM in series [3]. Moreover, the selectivity ratio in series [4] was determined as 680. Besides, the IC50 in series [6] worked out at 0.16 µM.
`N#Cc1ccc(Nc2cc(Oc3c(F)cc(F)cc3F)cnc2[N+](=O)[O-])cc1`: the CC50 in series [1] is greater than 324 µM. In addition, the figures for the EC50 in series [5], in series [2] and in series [3] were greater than 324 µM, greater than 324 µM and 1.01 µM, respectively. In addition, the selectivity ratio in series [4] was greater than 320.
Take `Cc1cc(C#N)cc(C)c1Oc1cnc(N)c(Nc2ccc(C#N)cc2)c1`: the CC50 in series [1] was determined as 39.5 µM. Also, the EC50 in series [5] is no less than 11.5 µM; in series [2] it was greater than 39.5 µM; in series [3], 0.07 µM. Besides, the selectivity ratio in series [4] is 577. In addition, the IC50 in series [6] is 0.17 µM.
In the case of `N#Cc1ccc(Nc2cc(Oc3c(Br)cc(Br)cc3Br)cnc2N)cc1`, the CC50 in series [1] stood at 27.7 µM. Also, the concentration giving a half-maximal response (EC50) in series [5] is greater than 27.7 µM; in series [2] it was greater than 27.7 µM; in series [3], 0.5 µM. In series [4], the selectivity ratio is 55. Further, the IC50 in series [6] was determined as 0.17 µM.
Regarding `Cc1cc(Cl)cc(C)c1Oc1cnc(N)c(Nc2ccc(C#N)cc2)c1`, the CC50 in series [1] amounted to 35.1 µM. Also, the EC50 in series [5] was greater than 35.1 µM; in series [2], greater than 35.1 µM; in series [3] it was 0.37 µM. Also, in series [4], the selectivity ratio stood at 95. Further, the IC50 in series [6] is 0.31 µM.
For `Cc1cc(C)c(Nc2cnc([N+](=O)[O-])c(Nc3ccc(C#N)cc3)c2)c(C)c1`, in series [1], the CC50 turned out to be 168 µM. Moreover, the “Ratio EC50” value in series [8] is given as 6. Further, the EC50 in series [5] was greater than 168 µM; in series [2], greater than 168 µM; in series [3], 0.04 µM. The selectivity ratio in series [4] was determined as 3960. For the same molecule, in series [6], the IC50 came out at 0.65 µM.

Values taken from ChEMBL document CHEMBL4190364, “Design, synthesis and anti-HIV evaluation of novel diarylpyridine derivatives as potent HIV-1 NNRTIs” (Eur J Med Chem, 2017).
